Results on eleven compounds are retold here after ChEMBL document CHEMBL1141431, “Brandisianins A-F, isoflavonoids isolated from Millettia brandisiana in a screening program for death-receptor expression enhancement activity” (J Nat Prod, 2007).

The source made the active and inactive calls. The rule behind the calls is not given here.

What is called IC50 is the midpoint of a concentration-inhibition curve.

For assay [1], the system named is DLD-1. Nature of the assay: Cytotoxicity against human DLD1 cells. It is filed as functional, cell-based.
The next assay concerns HeLa. Nature of the assay: Cytotoxicity against human HeLa cells. It is filed as functional, cell-based.
For assay [2], the system named is DLD-1. As to the kind of experiment: Activation of death-receptor 5 expression in human DLD-1/ SacI cells at 35.0 uM by luciferase assay relative to control. It is filed as functional. The method, boiled down: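 DLD-1 human colon cancer cells stably carrying pDR5/SacI (human DR5 promoter–luciferase) plated at 2 × 10^5 cells/well in RPMI with 10% FBS, 24 h at 37 °C, 5% CO2, then exposed 24 h to compound (tested at 17.5 and 35.0 µM). Lysed, luciferase substrate added, luminescence read; activity as relative light intensity versus EtOH-treated control cells; luteolin 17.5 µM positive control; n = 3.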

In assay [3] the test system is DLD-1. Nature of the assay: Activation of death-receptor 5 expression in human DLD-1/ SacI cells at 17.5 uM by luciferase assay relative to control. It is filed as functional, cell-based. The method, boiled down:
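DLD-1/SacI (human colon cancer line stably carrying human DR5 promoter–luciferase construct) seeded in RPMI with 10% FBS, 24 h at 37 °C, 5% CO2. Treated with samples (17.5 and 35.0 µM) 24 h. Lysed, luciferase substrate added, luminescence read. Activity expressed as light intensity relative to EtOH-treated control cells. Luteolin 17.5 µM as positive control. Means, n = 3 ± SD.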

For `COc1cc(-c2coc3cc(O)cc(O)c3c2=O)c(OC)cc1O` [OLIBERGIN A], the IC50 in the assay on DLD-1 [1] and in the assay with HeLa was above 25 µM each time.
In the case of `O=C1C[C@@H](c2ccc(O)cc2)Oc2cc(O)cc(O)c21` [NARINGENIN], the IC50 with DLD-1 [1] and in the assay with HeLa was above 25 µM each time.
Take `COc1cc(-c2coc3c4c(cc(O)c3c2=O)O[C@@](C)(CO)C=C4)c(OC)cc1O` [BRANDISIANIN D]: the IC50 in the assay with DLD-1 [1] and in the assay on HeLa was above 25 µM in each case. In the assay with DLD-1 [2], this compound returned a Fold change of 3. Moreover, the result in the assay with DLD-1 [3] was Active.
`COc1cc(-c2coc3cc(O)c(CC=C(C)C)c(O)c3c2=O)c(OC)cc1O` [VIRIDIFLORIN]: the half-maximal inhibitory concentration (IC50) in the assay with DLD-1 [1] and with HeLa was above 25 µM in each case.
In the case of `COc1cc2c(cc1O)[C@@H]1Oc3c(cc(OC)c(OC)c3O)[C@@H]1CO2` [BRANDISIANIN F], the 50% inhibitory concentration (IC50) in the assay on DLD-1 [1] and with HeLa was above 25 µM each time.
For `Oc1cc(O)c2c(c1)O[C@H](c1ccc(O)c(O)c1)[C@H](O)C2` [(-)-EPICATECHIN], the IC50 in the assay on DLD-1 [1] and in the assay on HeLa was above 25 µM each time.
For `COc1cc(-c2coc3c(C/C=C(\C)CO)c(O)cc(O)c3c2=O)c(OC)cc1O` [BRANDISIANIN E], the values for the IC50 with DLD-1 [1] and with HeLa were above 25 µM and 21.7 µM, respectively.
Turning to `COc1cc(-c2coc3cc(O)cc(O)c3c2=O)c(OC)cc1OCC=C(C)C` [BRANDISIANIN A], the IC50 in the assay with DLD-1 [1] and in the assay with HeLa was above 25 µM throughout.
Regarding `COc1cc(-c2coc3c4c(cc(O)c3c2=O)OC(C)(C)C=C4)c(OC)cc1O`, the IC50 in the assay with DLD-1 [1] and with HeLa was above 25 µM in each case. In the assay with DLD-1 [2], this compound registered a Fold change of 2.4.
Consider `COc1cc(-c2coc3c(CC=C(C)C)c(O)cc(O)c3c2=O)c(OC)cc1O` [BRANDISIANIN C], for which the 50% inhibitory concentration (IC50) with DLD-1 [1] is above 25 µM; in the assay on HeLa it was 19.1 µM.
On to `C=C(C)[C@H]1Cc2c(cc(O)c3c(=O)c(-c4cc(OC)c(O)cc4OC)coc23)O1` [BRANDISIANIN B], for which the IC50 with DLD-1 [1] is above 25 µM; in the assay with HeLa it was 9.7 µM.
